In ChEMBL document CHEMBL1909633, “Pseudoguaianolides and guaianolides from Inula hupehensis as potential anti-inflammatory agents” (J Nat Prod, 2011):

These molecules were tested on RAW264.7 (assay: Cytotoxicity against mouse RAW264.7 cells after 24 hrs by MTT assay). Conditions: raw264.7, 24 h.
Type: cell-based
In short: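 RAW264.7 macrophages, cultured and treated alongside the LPS (1 μg/mL, 24 h) NO assay with sample pretreatment of 30 min; viability read by MTT reduction.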

Compound	Activity
C=C1C(=O)O[C@H]2C=C(C)[C@H]3CC[C@](C)(O)[C@@H]3C[C@H]12	Non-toxic
C=C1C(=O)O[C@H]2[C@H]1[C@@H](O)C[C@@H](C)[C@@H]1C=CC(=O)[C@]12C	Non-toxic
C[C@@H]1C[C@@H]2OC(=O)[C@@H](C)[C@H]2[C@H](O)[C@]2(C)C(=O)C=C[C@@H]12	Non-toxic
C=C1C(=O)O[C@H]2C[C@@H](COC(C)=O)[C@@H]3CCC(=O)[C@@]3(C)C[C@H]12	Non-toxic
C=C1C(=O)O[C@H]2C[C@@H](C)[C@@H]3[C@H](OC)CC(=O)[C@@]3(C)[C@@H](O)[C@H]12	Non-toxic
C=C1C(=O)O[C@H]2C[C@@H](C)[C@@H]3[C@H](OCC)CC(=O)[C@@]3(C)[C@@H](O)[C@H]12	Non-toxic
C=C1C(=O)O[C@H]2C[C@@H](C)[C@@H]3[C@H](OC)CC(=O)[C@@]3(C)[C@@H](OC(C)=O)[C@H]12	Non-toxic
C=C1C(=O)O[C@H]2C[C@@H](C)[C@@H]3[C@@H](OC)CC(=O)[C@@]3(C)[C@@H](OC(C)=O)[C@H]12	Non-toxic
C[C@@H]1C[C@@H]2OC(=O)[C@H](C)[C@H]2[C@H](O)[C@]2(C)C(=O)CC[C@@H]12	Non-toxic
C=C1C(=O)O[C@H]2C=C(C)[C@@H]3[C@@H]([C@@H](O)[C@H]12)[C@](C)(O)C[C@@H]3OC(C)=O	Non-toxic
C=C1C(=O)O[C@H]2C[C@@H](C)[C@@H]3C=CC(=O)[C@@]3(C)[C@@H](O)[C@H]12	Non-toxic
C=C1C(=O)O[C@H]2C=C(C)[C@H]3CC[C@@](C)(O)[C@@H]3[C@@H](OC(C)=O)[C@H]12	Non-toxic
C=C1C[C@H]2OC(=O)C(=C)[C@H]2C[C@@H]2[C@@H]1CC[C@@]2(C)O	Non-toxic
C=C1C(=O)O[C@H]2C[C@@H](C)[C@@H]3C=CC(=O)[C@@]3(C)C[C@H]12 [AROMATICIN]	Non-toxic
C=C1C(=O)O[C@H]2C[C@@H](C)[C@@H]3C=CC(=O)[C@@]3(C)[C@@H](OC(C)=O)[C@H]12 [BIGELOVIN]	Non-toxic
C=C1C(=O)O[C@@H]2C[C@H](C)[C@@H]3[C@@H](O)CC(=O)[C@@]3(C)C[C@H]12 [BURRODIN]	Non-toxic
C=C1C(=O)O[C@H]2C[C@@H](C)[C@@H]3CCC(=O)[C@@]3(C)[C@@H](O)[C@H]12 [CARPESIOLIN]	Non-toxic
C=C1C(=O)O[C@@H]2C[C@H](C)[C@@H]3CCC(=O)[C@@]3(C)C[C@H]12 [CONFERTIN]	Non-toxic
C=C1C(=O)O[C@H]2C[C@@H](C)[C@@H]3CCC(=O)[C@@]3(C)[C@@H](OC(C)=O)[C@H]12 [ERGOLIDE]	Non-toxic
C=C1C(=O)O[C@H]2C[C@@H](C)[C@@H]3CCC(=O)[C@@]3(C)C[C@H]12 [GRAVEOLIDE]	Non-toxic
C=C1C(=O)O[C@H]2C[C@@](C)(O)C3=CC[C@](C)(O)[C@@H]3C[C@H]12 [GUAIANOLIDE]	Non-toxic
C=C1C(=O)O[C@@H]2CC(C)=C3[C@@H](OC(C)=O)C[C@@](C)(O)[C@@H]3C[C@H]12 [INUCHINENOLIDE B]	Non-toxic
C=C1C(=O)O[C@H]2C[C@H](C)[C@@H]3C(OC(C)=O)CC(OC(C)=O)[C@@]3(C)[C@@H](O)[C@H]12 (some centres undefined) [INUCHINENOLIDE C]	Non-toxic
C=C1C(=O)O[C@H]2CC(=C)[C@H]3CC[C@@](C)(O)[C@@H]3C[C@H]12 [INUVISCOLIDE]	Non-toxic

These molecules were tested on RAW264.7 (assay: Antiinflammatory action in mouse RAW264.7 cells assessed as inhibition of LPS-induced nitric oxide production treated 30 mins before LPS challenge measured after 24 hrs by griess reaction). Conditions: not given.
Type: functional, cell-based
In short: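 RAW264.7 macrophages seeded at 2 × 10^5 cells/well, pretreated 30 min with samples over 0.1–50.0 μM, then stimulated with LPS 1 μg/mL for 24 h. NO quantified as nitrite in culture supernatant using Griess reagent; IC50 derived.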

Compound	IC50
C=C1C(=O)O[C@H]2[C@H]1[C@@H](O)C[C@@H](C)[C@@H]1C=CC(=O)[C@]12C	3.5 µM
C[C@@H]1C[C@@H]2OC(=O)[C@@H](C)[C@H]2[C@H](O)[C@]2(C)C(=O)C=C[C@@H]12	10.5 µM
C=C1C(=O)O[C@H]2C[C@@H](COC(C)=O)[C@@H]3CCC(=O)[C@@]3(C)C[C@H]12	6.6 µM
C=C1C(=O)O[C@H]2C[C@@H](C)[C@@H]3[C@H](OC)CC(=O)[C@@]3(C)[C@@H](O)[C@H]12	5.1 µM
C=C1C(=O)O[C@H]2C[C@@H](C)[C@@H]3[C@@H](OC)CC(=O)[C@@]3(C)[C@@H](OC(C)=O)[C@H]12	1.5 µM
C[C@@H]1C[C@@H]2OC(=O)[C@H](C)[C@H]2[C@H](O)[C@]2(C)C(=O)CC[C@@H]12	19.8 µM
C=C1C(=O)O[C@H]2C[C@@H](C)[C@@H]3C=CC(=O)[C@@]3(C)[C@@H](O)[C@H]12	1.1 µM
C=C1C(=O)O[C@H]2C=C(C)[C@H]3CC[C@@](C)(O)[C@@H]3[C@@H](OC(C)=O)[C@H]12	17.1 µM
C=C1C(=O)O[C@H]2C[C@@H](C)[C@@H]3C=CC(=O)[C@@]3(C)C[C@H]12 [AROMATICIN]	8.2 µM
C=C1C(=O)O[C@H]2C[C@@H](C)[C@@H]3C=CC(=O)[C@@]3(C)[C@@H](OC(C)=O)[C@H]12 [BIGELOVIN]	0.9 µM
C=C1C(=O)O[C@H]2C[C@@H](C)[C@@H]3CCC(=O)[C@@]3(C)[C@@H](OC(C)=O)[C@H]12 [ERGOLIDE]	3.9 µM
C=C1C(=O)O[C@H]2CC(=C)[C@H]3CC[C@@](C)(O)[C@@H]3C[C@H]12 [INUVISCOLIDE]	21.9 µM
N=C(N)NN [PIMAGEDINE]	7.9 µM

The next lines start with the values.

IC50	Compound
6.3 µM	C=C1C(=O)O[C@H]2C=C(C)[C@H]3CC[C@](C)(O)[C@@H]3C[C@H]12
3.8 µM	C=C1C(=O)O[C@H]2C[C@@H](C)[C@@H]3[C@H](OCC)CC(=O)[C@@]3(C)[C@@H](O)[C@H]12
2.2 µM	C=C1C(=O)O[C@H]2C[C@@H](C)[C@@H]3[C@H](OC)CC(=O)[C@@]3(C)[C@@H](OC(C)=O)[C@H]12
9.2 µM	C=C1C(=O)O[C@H]2C=C(C)[C@@H]3[C@@H]([C@@H](O)[C@H]12)[C@](C)(O)C[C@@H]3OC(C)=O
8 µM	C=C1C[C@H]2OC(=O)C(=C)[C@H]2C[C@@H]2[C@@H]1CC[C@@]2(C)O
9.5 µM	C=C1C(=O)O[C@@H]2C[C@H](C)[C@@H]3[C@@H](O)CC(=O)[C@@]3(C)C[C@H]12 [BURRODIN]
8.4 µM	C=C1C(=O)O[C@H]2C[C@@H](C)[C@@H]3CCC(=O)[C@@]3(C)[C@@H](O)[C@H]12 [CARPESIOLIN]
9.8 µM	C=C1C(=O)O[C@@H]2C[C@H](C)[C@@H]3CCC(=O)[C@@]3(C)C[C@H]12 [CONFERTIN]
9.2 µM	C=C1C(=O)O[C@H]2C[C@@H](C)[C@@H]3CCC(=O)[C@@]3(C)C[C@H]12 [GRAVEOLIDE]
26.8 µM	C=C1C(=O)O[C@H]2C[C@@](C)(O)C3=CC[C@](C)(O)[C@@H]3C[C@H]12 [GUAIANOLIDE]
9.9 µM	C=C1C(=O)O[C@@H]2CC(C)=C3[C@@H](OC(C)=O)C[C@@](C)(O)[C@@H]3C[C@H]12 [INUCHINENOLIDE B]
0.6 µM	C=C1C(=O)O[C@H]2C[C@H](C)[C@@H]3C(OC(C)=O)CC(OC(C)=O)[C@@]3(C)[C@@H](O)[C@H]12 (some centres undefined) [INUCHINENOLIDE C]
